Rows were chosen to be rich in hits. Some 3.4% of all compounds tested hit in one or more screens of this group.
ANO1 block: blocks the mouse calcium-activated chloride channel TMEM16A | Q8BHY3 | HEK293 TMEM16A/YFP iodide influx fluorescence, ionomycin | normalized B-score (activity score, 25-100; higher = stronger inhibition) at 10 µM | hit rate 1.2% among 310,000;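 active = ratio plate-corrected score three or more library SD toward inhibition, starting fluorescence score within five deviations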;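 note: score derived from kinetic fluorescence span divided by baseline fluorescence per well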
Target sequence (Q8BHY3 whole entry, looked up): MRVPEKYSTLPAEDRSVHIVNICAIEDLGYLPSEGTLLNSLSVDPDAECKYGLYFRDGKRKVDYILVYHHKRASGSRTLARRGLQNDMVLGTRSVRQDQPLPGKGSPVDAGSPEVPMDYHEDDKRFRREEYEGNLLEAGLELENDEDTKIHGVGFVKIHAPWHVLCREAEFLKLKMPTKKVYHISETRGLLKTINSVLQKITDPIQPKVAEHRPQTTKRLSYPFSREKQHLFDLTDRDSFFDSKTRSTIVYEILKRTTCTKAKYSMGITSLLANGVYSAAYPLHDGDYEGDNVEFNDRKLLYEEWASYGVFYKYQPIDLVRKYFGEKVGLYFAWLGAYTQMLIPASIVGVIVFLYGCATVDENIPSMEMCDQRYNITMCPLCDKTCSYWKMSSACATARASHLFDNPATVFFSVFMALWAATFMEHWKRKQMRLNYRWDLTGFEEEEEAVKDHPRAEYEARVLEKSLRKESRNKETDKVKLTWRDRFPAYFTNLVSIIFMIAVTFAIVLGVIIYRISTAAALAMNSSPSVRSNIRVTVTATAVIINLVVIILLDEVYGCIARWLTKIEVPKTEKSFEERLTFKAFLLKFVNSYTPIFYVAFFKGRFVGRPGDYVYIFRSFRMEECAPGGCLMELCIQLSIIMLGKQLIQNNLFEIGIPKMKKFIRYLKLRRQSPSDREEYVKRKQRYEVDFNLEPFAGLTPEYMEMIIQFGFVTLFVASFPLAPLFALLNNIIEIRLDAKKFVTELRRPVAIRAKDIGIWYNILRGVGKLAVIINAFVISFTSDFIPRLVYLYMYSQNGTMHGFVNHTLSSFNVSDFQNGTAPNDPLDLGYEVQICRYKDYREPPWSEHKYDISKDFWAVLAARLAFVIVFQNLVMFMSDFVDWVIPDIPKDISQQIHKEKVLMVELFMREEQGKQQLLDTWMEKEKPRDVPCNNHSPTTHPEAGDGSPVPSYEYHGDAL
TMEM16A act: activates or potentiates the mouse TMEM16A chloride channel | B-score at 10 µM | HEK293 TMEM16A/YFP-H148Q/I152L, iodide quench fluorescence; stronger effect = lower value | AID 623877 | Q8BHY3 | hit rate 0.3% among 340,000;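 active = fluorescence-ratio B-score plate-corrected deviation score at least 3 library SD below zero, with starting fluorescence score within 5 deviations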;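 note: channel opened by trigger with iodide after compound preincubation; score built on the fluorescence ratio of max minus min over baseline; more negative score means more quench and so TMEM16A activation or potentiation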
m5-HT2A agonist: mouse HTR2A agonism via beta-arrestin recruitment | P35363 | hit rate 0.66% among 360,000 | CHO-K1 mHTR2A beta-arrestin complementation, luminescence; percent of 30 µM serotonin response | activation, % at 7.6 µM | AID 624169;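 active = activation above a run cutoff, the mean activation of all tested compounds plus 3 SD, cut at about 14% in these data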;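 note: 0% = plate median of compound wells and 100% = 30 µM serotonin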
MC4R ag barr: agonists of human melanocortin 4 receptor (MC4R) beta-arrestin | U2OS MC4R beta-arrestin complementation, luminescence; percent of melanotan II response, DMSO zero | activation, % at 8.9 µM | hit rate 0.98% among 360,000;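 active = activation above a per-plate cutoff, the mean activation of sample wells on that plate plus 3 SD, cut at about 8% in these data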
MC4R antagonist: blocks human MC4R cAMP signaling; P32245; hit rate 0.48% among 360,000; inhibition, % at 6.5 µM; MC4R-expressing cells, MTII-stimulated cAMP, LANCE TR-FRET; AID 540295;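 active = inhibition above its plate's cutoff, the mean of tested wells on that plate plus 3 SD, cut at about 29% in these data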;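 note: 0% = Melanotan II alone and 100% = Melanotan II plus saturating MCL0020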
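Material – human MC4R-expressing U2OS cells · Repeats – no replicates · Detection – TR-FRET with Eu-cAMP and labeled anti-cAMP, 671 nm · Times – compound 30 min, challenge 1 h, detection 1 h · Compound – single nominal compound dose of 6.5 µM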
MIN6 prolif: MIN6 beta-cell proliferation induction; hit rate 0.29% among 330,000; MIN6 cells proliferation, ATPlite luminescence, 48 h; cells starved in 0.2% serum; 100% = growth in 10% serum; proliferation, % at 10 µM;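 active = compounds whose signal lies at least 3.5 SD above the mean of all wells on their plate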;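 note: 0% = DMSO-treated cells in low-serum medium and 100% = 10% serum control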
MOR ag counter: counter-screen for mouse HTR2A agonists: human mu opioid receptor agonists; hit rate 5.3% among 2,300; AID 624380; shares compounds with m5-HT2A agonist; U2OS OPRM1 beta-arrestin PathHunter, luminescence; DMSO 0%, DAMGO 9.3 µM 100%; activation, % at 9.3 µM;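 active = mean activation above the mean of DMSO-only wells plus 3 SD, cut at about 0.5% in these data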
m5-HT2A ag conf: confirmation of mouse HTR2A serotonin receptor agonists | shares compounds with m5-HT2A agonist | CHO-K1 PathHunter beta-arrestin recruitment, luminescence; DMSO 0%, 30 µM serotonin 100% | activation, % at 7.6 µM | hit rate 19% among 2,300 | AID 624381;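 active = mean activation across triplicates above the hit threshold derived in the original primary screen, cut at about 15% in these data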
* hit, by the source's call; i = inactive; . = no result shown.

SMILES	ANO1 block	TMEM16A act	m5-HT2A agonist	MC4R ag barr	MC4R antagonist	MIN6 prolif	MOR ag counter	m5-HT2A ag conf
CC1=CC=CN2CC(O)CN=C12 (centres undefined)	i	i	28*	0	14	-1	-1	-3
Cc1ccnc(Nc2nc(-c3ccc(Cl)cc3)cs2)c1	i	i	0	1	11	-3	.	.
CCC1(C)Cc2c(C#N)c(N)n(-c3ccccc3)c(=S)c2CO1 (centres undefined)	i	i	5	1	0	2	.	.
Cc1ccc(SCCNC(=O)C(C)C)cc1	i	i	16*	0	-1	0	-1	-5
Oc1ccc(Cl)cc1CNCc1ccc(C(F)(F)F)cc1	i	i	13	4	-4	4	.	.
C=CCC[C@@H](Cc1ccc(F)cc1)C(=O)OC[C@H](Cc1c[nH]c2ccccc12)NC(=O)[C@@H](CC=C)CC(=O)N[C@H](CO)Cc1ccccc1	.	i	8	8	11	-4	.	.
Fc1ccccc1CN1CCN(c2ncccn2)CC1	i	i	26*	0	-4	3	0	121*
CCn1c(SCC(=O)c2cccs2)nnc1-c1ccco1	i	.	16*	-2	11	2	-1	4
Nc1ccc(C(=O)N/N=C2\CCCc3c2[nH]c2ccccc32)cc1	i	i	-7	-2	0	2	.	.
O=S(=O)(NC1=NCCCCC1)c1ccc(Cl)cc1Cl	.	i	14*	-2	-1	0	0	-2
O=NN(CCCl)C(=O)NCC1=C[N+](=O)CC=C1	.	.	1	.	.	.	.	.
CCOc1ncccc1C(=O)OCC(=O)Nc1cccc(C(C)=O)c1	i	i	-2	-1	12	-1	.	.
C[C@H](O)[C@@H]1C(=O)N2CCc3ccc(-c4ccccc4)cc3[C@@H]2C[C@@H]1N(C)C(=O)Nc1cc(Cl)cc(Cl)c1	.	.	-3	0	9	.	.	.
COCC(=O)Nc1ncc(S(=O)(=O)c2ccc([N+](=O)[O-])cc2)s1	i	i	-1	-1	4	-3	.	.
O[C@H]1C[C@H](c2ccc(Cl)cc2)N(CC2CCCCC2)C[C@@H]1n1cc(C2CC2)nn1	.	.	-2	-1	6	.	.	.
CC1CCCC(C)N1C(=O)CSc1nc2ccccc2s1 (centres undefined)	i	i	-3	-2	1	-3	.	.
OCCNc1ncnc2c1ncn2[C@H]1CN(Cc2ccncc2)C[C@@H](CO)O1	.	.	15*	0	12	.	.	-5
Cc1ccc(NCSc2ccc(Cl)cc2)cc1	.	i	0	2	9	.	.	.
Cc1ccc(OCC(=O)NNC(=S)NC(=O)c2cccs2)c(C)c1	i	i	-3	-2	10	-6	.	.
CCc1nc2c(OCC(=O)c3ccc(F)cc3)cccn2c1N(C)C(=O)C(C)C	.	.	24*	-1	7	.	0	-5
COc1ccc(C(CNC(=O)c2ccccc2C)N2CCCC2)cc1 (centres undefined)	i	i	31*	-3	9	-1	-1	-1
Cc1ccc(C)c(CSc2nnc(CCN)o2)c1	i	i	-1	-2	4	-5	.	.
CCC1=C(OC(=O)N(CC)CC)N2C(=O)OC(=NCC3CC3)[C@]2(Cc2ccccc2)[C@H]2C1=CC[C@H]1C(=O)N(CC)C(=O)[C@H]12	i	i	18*	0	5	-3	0.9*	4
O=[N+]([O-])c1ccc(S(=O)(=O)N/N=C/c2ccsc2)cc1	i	i	-1	-3	7	0	.	.
c1ccc(COc2cccc(CN3CCc4ccccc4C3)c2)cc1	i	i	-5	0	19	-3	.	.
SMILES	ANO1 block	TMEM16A act	m5-HT2A agonist	MC4R ag barr	MC4R antagonist	MIN6 prolif	MOR ag counter	m5-HT2A ag conf
O=C(CSc1nnc(Nc2ccccc2F)s1)NC1CC1	.	i	8	-1	2	-3	.	.
O=C1NC[C@@H](CCCCN2C[C@H](Cc3ccccc3)N(CCC3CCCCC3)C(=O)C2=O)N(Cc2ccccc2)C1=O	.	.	15*	.	.	.	-1	-5
NNC(=O)c1oc2nc(-c3ccco3)cc(-c3ccco3)c2c1N	i	i	4	-1	4	-3	.	.
Cc1onc(-c2ccccc2)c1C(=O)Nc1ccc(NC(=O)c2c(-c3ccccc3)noc2C)cc1	i	i	19*	0	10	1	0	-4
C[C@@H](NCCc1ccc(O)cc1)[C@@H](O)c1ccc(O)cc1	i	i	-4	0	-4	-4	.	.
CCOC(=O)C(=O)N(C)c1c(CC)nc2c(OCc3cc(Cl)cc(Cl)c3)cccn12	.	.	-1	1	-1	.	.	.
COc1cc(OC)nc(NC(=S)NC(=O)c2ccccc2)n1	i	i	28*	1	-3	0	0	-1
CCOC(=O)/C=C(\C)N1N=C(c2ccccc2)CC1c1ccccc1 (centres undefined)	i	i	20*	-2	-5	-2	-1	-3
COc1cc(OC)cc(-c2c(-c3ccsc3)c3cc(Br)ccc3n2C)c1	.	i	15*	3	0	-6	0	-2
N/C(=N\OC(=O)c1ccccc1Br)c1cccc([N+](=O)[O-])c1	i	i	-5	0	-2	-4	.	.
O=[N+]([O-])c1ccc(-c2nnc(CNC3CCCC3)o2)cc1	i	i	1	-2	3	5	.	.
N#Cc1c(/N=C/c2ccco2)sc2c1CCCCC2	i	i	14*	0	-6	0	0	21*
C=CCn1c(SCC(=O)NCC(=O)OCC)nnc1-c1cccc(OC)c1	i	i	20*	-1	4	0	-1	-3
CC(C)Cn1c(=O)c2ccccc2n2c(CCC(=O)O)nnc12	i	i	0	-2	0	-1	.	.
CCCCCCn1cc(CN2CC(N3CCCCC3)CS2(=O)=O)nn1 (centres undefined)	.	.	16*	.	.	.	0	-2
CCOC(=O)C1CCN(Cc2cnc(NC(=O)OC)s2)CC1	i	i	16*	0	2	-2	0	23*

High-throughput results deposited in PubChem by several laboratories.
